Reference: ChEMBL document CHEMBL3808334, “Synthesis and in vitro evaluation of novel triazine analogues as anticancer agents and their interaction studies with bovine serum albumin” (Eur J Med Chem, 2016)

Legend:
Type in all cases: functional
[1] = system: SN12C; assay: Growth inhibition of human SN12C cells assessed as cell growth at 10^-4 M incubated for 48 hrs by sulforhodamine B assay; conditions: read-out: Activity
[2] = Growth inhibition of human Hs 578T cells assessed as cell growth at 10^-4 M incubated for 48 hrs by sulforhodamine B assay; conditions: read-out: Activity
[3] = Growth inhibition of human BT549 cells assessed as cell growth at 10^-4 M incubated for 48 hrs by sulforhodamine B assay; conditions: BT-549, 48 h, read-out: Activity
Outline: (§1)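 Five-dose assay: five concentrations from 10-fold or ½-log serial dilutions. Cells are plated at 5,000–40,000 per well according to doubling time, grown 24 h, then exposed 48 h at 37 °C, 5% CO₂. Fixed with cold 50% TCA (final addition) for 60 min at 4 °C and stained with 0.4% SRB in 1% acetic acid. Bound dye is solubilized in 10 mM Tris base and read at 515 nm. GI₅₀ is where [(Ti−Tz)/(C−Tz)]×100 = 50, with a time-zero plate as Tz.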

[4] = Growth inhibition of human HOP62 cells incubated for 48 hrs by sulforhodamine B assay; conditions: HOP-62, 48 h
Outline: (§2)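 Cells seeded at 5,000–40,000/well according to doubling time and preincubated 24 h at 37 °C, 5% CO2. Time-zero plates were TCA-fixed. DMSO concentrate was diluted in medium with 50 µg/ml gentamicin to give five concentrations (10-fold or ½ log steps), then exposed 48 h. Cells were TCA-fixed, stained with 0.4% SRB and read at 515 nm. Percent growth was taken against time-zero and control; GI50, TGI and LC50 derived.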

[5] = system: 786-0; assay: Growth inhibition of human 786-0 cells incubated for 48 hrs by sulforhodamine B assay; conditions: 786-0, 48 h; outline: as §1
[6] = Growth inhibition of human OVCAR8 cells assessed as cell growth at 10^-8 M incubated for 48 hrs by sulforhodamine B assay; conditions: OVCAR-8, 48 h, read-out: Activity
[7] = Growth inhibition of human UO31 cells assessed as cell growth at 10^-8 M incubated for 48 hrs by sulforhodamine B assay; conditions: UO-31, 48 h, read-out: Activity
[8] = Growth inhibition of human PC3 cells assessed as cell growth at 10^-8 M incubated for 48 hrs by sulforhodamine B assay; conditions: PC-3, 48 h, read-out: Activity
[9] = system: MCF7; assay: Growth inhibition of human MCF7 cells assessed as cell growth at 10^-8 M incubated for 48 hrs by sulforhodamine B assay; conditions: MCF7, 48 h, read-out: Activity
[10] = Growth inhibition of human MOLT4 cells assessed as cell growth at 10^-7 M incubated for 48 hrs by sulforhodamine B assay; conditions: MOLT-4, 48 h, read-out: Activity
Outline: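 Cells plated at 5,000–40,000/well according to doubling time and preincubated 24 h at 37 °C, 5% CO₂, with time-zero plates TCA-fixed. Drugs were kept as DMSO concentrates at 400× the top concentration and diluted in medium with 50 µg/ml gentamicin. Five 10-fold or ½-log dilutions were run for 48 h, followed by SRB staining and A515. Percent growth = (Ti−Tz)/(C−Tz)×100, or (Ti−Tz)/Tz×100 when Ti<Tz.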

[11] = Growth inhibition of human HCC2998 cells assessed as cell growth at 10^-7 M incubated for 48 hrs by sulforhodamine B assay; conditions: HCC 2998, 48 h, read-out: Activity; outline: as §2
[12] = system: EKVX; assay: Growth inhibition of human EKVX cells assessed as cell growth at 10^-4 M incubated for 48 hrs by sulforhodamine B assay; conditions: read-out: Activity; outline: as §2
[13] = Growth inhibition of human HCT116 cells assessed as cell growth at 10^-4 M incubated for 48 hrs by sulforhodamine B assay; conditions: HCT-116, 48 h, read-out: Activity; outline: as §2
[14] = system: NCI/ADR-RES; assay: Growth inhibition of human NCI/ADR-RES cells assessed as cell growth at 10^-7 M incubated for 48 hrs by sulforhodamine B assay; conditions: read-out: Activity
[15] = Growth inhibition of human SKOV3 cells assessed as cell growth at 10 uM incubated for 48 hrs by sulforhodamine B assay; conditions: SK-OV-3, 48 h, read-out: Activity
[16] = system: MDA-MB-468; assay: Growth inhibition of human MDA-MB-468 cells assessed as cell growth at 10 uM incubated for 48 hrs by sulforhodamine B assay; conditions: MDA-MB-468, 48 h, read-out: Activity
[17] = system: A549; assay: Growth inhibition of human A549/ATCC cells assessed as cell growth at 10^-8 M incubated for 48 hrs by sulforhodamine B assay; conditions: A549, 48 h, read-out: Activity; outline: as §1
[18] = system: MDA-MB-231; assay: Growth inhibition of human MDA-MB-231 cells assessed as cell growth at 10^-7 M incubated for 48 hrs by sulforhodamine B assay; conditions: MDA-MB-231, 48 h, read-out: Activity
[19] = system: SR; assay: Growth inhibition of human SR cells assessed as cell growth at 10^-6 M incubated for 48 hrs by sulforhodamine B assay; conditions: read-out: Activity
[20] = system: NCI-H23; assay: Growth inhibition of human NCI-H23 cells assessed as cell growth at 10^-6 M incubated for 48 hrs by sulforhodamine B assay; conditions: NCI-H23, 48 h, read-out: Activity
[21] = system: NCI-H322M; assay: Growth inhibition of human NCI-H322M cells assessed as cell growth at 10^-6 M incubated for 48 hrs by sulforhodamine B assay; conditions: read-out: Activity
[22] = Growth inhibition of human SNB75 cells assessed as cell growth at 10^-8 M incubated for 48 hrs by sulforhodamine B assay; conditions: SNB-75, 48 h, read-out: Activity
[23] = system: MDA-MB-435; assay: Growth inhibition of human MDA-MB-435 cells assessed as cell growth at 10^-6 M incubated for 48 hrs by sulforhodamine B assay; conditions: MDA-MB-435, 48 h, read-out: Activity
[24] = Growth inhibition of human HCT116 cells assessed as cell growth at 10^-5 M incubated for 48 hrs by sulforhodamine B assay; conditions: HCT-116, 48 h, read-out: Activity; outline: as §2
[25] = Growth inhibition of human SW620 cells assessed as cell growth at 10^-5 M incubated for 48 hrs by sulforhodamine B assay; conditions: SW-620, 48 h, read-out: Activity
[26] = Growth inhibition of human SF268 cells assessed as cell growth at 10^-5 M incubated for 48 hrs by sulforhodamine B assay; conditions: SF-268, 48 h, read-out: Activity
[27] = Growth inhibition of human LOXIMVI cells assessed as cell growth at 10^-5 M incubated for 48 hrs by sulforhodamine B assay; conditions: LOX IMVI, read-out: Activity
[28] = Growth inhibition of human OVCAR3 cells assessed as cell growth at 10^-5 M incubated for 48 hrs by sulforhodamine B assay; conditions: OVCAR-3, 48 h, read-out: Activity
[29] = read-out: LC50 (the source's name)
[30] = read-out: pLC50 (the source's name) (converted)

c1ccc(-c2nc(Nc3ccc(-c4nc5ccccc5[nH]4)cc3)nc(N3CCOCC3)n2)cc1
growth at 100 µM [1]: -59%
growth at 100 µM [2]: -43%
growth at 100 µM [3]: -80%
GI50 ([4]; read-out: GI50): 1730 nM
LC50 ([4]; read-out: LC50): 7.16 µM
TGI ([4]; read-out: TGI): 3.52 µM
GI50 ([4]; read-out: pGI50 (converted)): 1740 nM
LC50 ([4]; read-out: pLC50 (converted)): 7.08 µM
TGI ([4]; read-out: pTGI (converted)): 3.55 µM
GI50 ([5]; read-out: GI50): 257 nM
CC50 [5, 29]: 4.06 µM
TGI ([5]; read-out: TGI): 1250 nM
GI50 ([5]; read-out: pGI50 (converted)): 257 nM
CC50 [5, 30]: 4.07 µM
TGI ([5]; read-out: pTGI (converted)): 1260 nM
growth at 0.01 µM [6]: 101%
growth at 0.01 µM [7]: 82%
growth at 0.01 µM [8]: 99%
growth at 0.01 µM [9]: 92%
growth at 0.1 µM [10]: 79%
growth at 0.1 µM [11]: 97%
growth at 100 µM [12]: -66%
growth at 100 µM [13]: -69%
growth at 0.1 µM [14]: 95%
growth at 10 µM [15]: -30.3%
growth at 10 µM [16]: -62.7%
growth at 0.01 µM [17]: 103%
growth at 0.1 µM [18]: 86%
growth at 1 µM [19]: -20%
growth at 1 µM [20]: 93%
growth at 1 µM [21]: 86%
growth at 0.01 µM [22]: 79%
growth at 1 µM [23]: 96%
growth at 10 µM [24]: -61%
growth at 10 µM [25]: -77%
growth at 10 µM [26]: -83%
growth at 10 µM [27]: -61%
growth at 10 µM [28]: -90%

Fc1ccc(-c2nc(Nc3ccc(-c4nc5ccccc5[nH]4)cc3)nc(N3CCOCC3)n2)cc1
growth at 100 µM [1]: -21%
growth at 100 µM [2]: -3%
growth at 100 µM [3]: -28%
GI50 ([4]; read-out: GI50): 2110 nM
LC50 ([4]; read-out: LC50): > 100 µM
TGI ([4]; read-out: TGI): 5.3 µM
GI50 ([4]; read-out: pGI50 (converted)): 2090 nM
LC50 ([4]; read-out: pLC50 (converted)): > 100 µM
TGI ([4]; read-out: pTGI (converted)): 5.25 µM
GI50 ([5]; read-out: GI50): 1440 nM
CC50 [5, 29]: 7.24 µM
TGI ([5]; read-out: TGI): 3230 nM
GI50 ([5]; read-out: pGI50 (converted)): 1450 nM
CC50 [5, 30]: 7.24 µM
TGI ([5]; read-out: pTGI (converted)): 3240 nM
growth at 0.01 µM [6]: 101%
growth at 0.01 µM [7]: 88%
growth at 0.01 µM [8]: 100%
growth at 0.01 µM [9]: 94%
growth at 0.1 µM [10]: 96%
growth at 0.1 µM [11]: 95%
growth at 100 µM [12]: 3%
growth at 100 µM [13]: -78%
growth at 0.1 µM [14]: 95%
growth at 10 µM [15]: 19.6%
growth at 10 µM [16]: -1.23%
growth at 0.01 µM [17]: 95%
growth at 0.1 µM [18]: 86%
growth at 1 µM [19]: 37%
growth at 1 µM [20]: 85%
growth at 1 µM [21]: 93%
growth at 0.01 µM [22]: 86%
growth at 1 µM [23]: 95%
growth at 10 µM [24]: -84%
growth at 10 µM [25]: -47%
growth at 10 µM [26]: 3%
growth at 10 µM [27]: -73%
growth at 10 µM [28]: -61%
